Compound activity from PubChem.
A selection: hits, their analogues and other compounds. The true share with any hit is near 4.1%.
Apaf-1 inh: human Apaf-1 inhibition; O14727; reconstituted apoptosome caspase-3 activity, DEVD-Rh110 fluorescence; inhibition, % at 20 µM; 0.71% of 330,000 active; active means inhibition of at least 40% at 20 µM;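 further: plate controls were DMSO wells for no effect and DEVD-CHO caspase inhibitor wells for full effect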
Target sequence (O14727 whole entry, looked up): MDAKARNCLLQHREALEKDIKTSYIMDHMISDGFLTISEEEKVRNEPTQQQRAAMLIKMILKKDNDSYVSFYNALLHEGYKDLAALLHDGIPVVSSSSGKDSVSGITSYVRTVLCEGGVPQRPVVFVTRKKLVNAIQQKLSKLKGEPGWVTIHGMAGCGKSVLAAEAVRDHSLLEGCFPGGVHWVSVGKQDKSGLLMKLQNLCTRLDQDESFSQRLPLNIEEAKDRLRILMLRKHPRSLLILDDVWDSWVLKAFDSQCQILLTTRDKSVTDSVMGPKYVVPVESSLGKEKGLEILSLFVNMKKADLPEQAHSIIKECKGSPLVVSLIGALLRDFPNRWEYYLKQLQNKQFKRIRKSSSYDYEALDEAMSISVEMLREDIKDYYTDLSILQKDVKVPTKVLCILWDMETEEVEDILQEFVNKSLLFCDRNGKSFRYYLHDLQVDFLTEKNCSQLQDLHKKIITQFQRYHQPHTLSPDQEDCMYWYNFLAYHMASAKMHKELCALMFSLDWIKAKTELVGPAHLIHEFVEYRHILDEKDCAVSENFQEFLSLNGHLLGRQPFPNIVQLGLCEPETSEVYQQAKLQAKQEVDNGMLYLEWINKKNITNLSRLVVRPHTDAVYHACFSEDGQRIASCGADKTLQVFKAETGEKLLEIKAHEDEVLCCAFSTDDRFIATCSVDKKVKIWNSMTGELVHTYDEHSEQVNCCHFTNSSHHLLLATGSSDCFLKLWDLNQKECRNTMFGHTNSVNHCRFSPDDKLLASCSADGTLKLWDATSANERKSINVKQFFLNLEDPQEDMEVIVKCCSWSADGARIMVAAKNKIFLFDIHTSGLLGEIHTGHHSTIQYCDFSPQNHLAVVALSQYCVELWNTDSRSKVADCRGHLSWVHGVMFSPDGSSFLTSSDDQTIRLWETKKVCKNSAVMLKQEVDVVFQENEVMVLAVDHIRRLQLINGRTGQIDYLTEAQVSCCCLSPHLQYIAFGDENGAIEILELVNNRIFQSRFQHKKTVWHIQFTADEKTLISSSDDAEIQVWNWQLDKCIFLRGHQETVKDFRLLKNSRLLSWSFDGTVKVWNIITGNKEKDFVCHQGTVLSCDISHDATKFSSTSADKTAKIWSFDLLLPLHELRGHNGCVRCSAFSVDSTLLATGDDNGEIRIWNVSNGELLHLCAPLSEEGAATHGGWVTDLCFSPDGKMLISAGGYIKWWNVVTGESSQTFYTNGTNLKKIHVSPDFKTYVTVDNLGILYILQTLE
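Material: biochemical Apaf-1 apoptosome reconstitution. Medium: Hepes buffer, pH 7.5. Also added: cytochrome c activation, bis-DEVD rhodamine 110 substrate. Timing: 30 min compound preincubation, 50 min activation, room temperature. Measured by: rhodamine 110 fluorescence at Ex 480/Em 540 nm.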
CHOP UPR activ: activators of apoptotic arm of unfolded protein response (CHOP); activation, % at 10 µM; CHO-CHOP luciferase reporter, UPR activation, luminescence; percent of tunicamycin response over DMSO baseline; 0.34% of 330,000 active;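 active means at 10 µM dose, activation of 40% or more, normalized to positive control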;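 further: 100% = tunicamycin at 10 µg/mL and 0% = DMSO alone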
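Test system: CHO-CHOP cells, stable luciferase reporter of PERK-eIF2a-CHOP signalling | Quantity: 500 CHO-CHOP cells per well | Buffer or medium: F12 plus 10% serum | Compound dosing: 10 µM single point, 0.5% DMSO | Schedule: 6 h compound treatment, 37 °C | Signal: Luciferase luminescence | Control set: Tunicamycin high control, DMSO low control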
Mdm2-MdmX inh: disrupts the human Mdm2-MdmX interaction. SaOS-2 split-luciferase Mdm2/MdmX complementation, luminescence. 3% of 330,000 active. inhibition, % at 8 µM. O15151+Q00987;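 active means inhibition of at least 50% at 8 µM in the primary screen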
UBC13 inh: human UBC13 polyubiquitination inhibition; P61088; UBC13 polyubiquitin chain formation, TR-FRET; inhibition, % at 20 µM; 0.47% of 330,000 active; AID 485273; in the data active means inhibition above about 45%, passing the limit was not always enough; inconclusive means no clear call, values can overlap the other calls
UPR XBP1 act: adaptive UPR (XBP1) activation; AID 463104; CHO-XBP1 luciferase reporter, IRE1-XBP1 UPR activation, luminescence; percent of tunicamycin response, DMSO as zero; activation, % at 20 µM; 0.33% of 330,000 active;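 active means versus positive control, 20 µM dose yields 30% or more activation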;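 further: 100% = tunicamycin at 10 µg/mL and 0% = DMSO only wells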
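Signal: luciferase luminescence; Assay system: CHO-XBP1 luciferase reporter cells; Amount: one thousand reporter cells per well; Dosing: 20 µM single concentration, DMSO 1%; Benchmarks: high control tunicamycin 10 µg/mL final, low control DMSO vehicle only; Schedule: 6 h compound exposure at 37 °C, 5% CO2; Evaluation: percent activation relative to tunicamycin reference.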
Mdm2-MdmX conf: human Mdm2/MdmX binding inhibition, confirmed | shares compounds with Mdm2-MdmX inh | luminescent assay | inhibition, % at 8 µM | 55% of 10,000 active | AID 489028; in the data active means inhibition above about 40%
FLuc counter: inhibits full-length luciferase, flagging false Mdm2/MdmX hits; 77% of 6,200 active; shares compounds with Mdm2-MdmX inh; inhibition, % at 8 µM; SaOS-2 full-length luciferase counterscreen, luminescence;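 active means mean inhibition at 8 µM reaching about 37%, which flags the compound as non-specific, limit read from the data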;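 further: p53-null SaOS-2 cells with luciferase driven by a doxycycline-inducible promoter; compound on cells about two nights before reading with doxycycline added after day one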
* marks the source's active call; other numbers are inactive results; u = inconclusive; x = no result shown.

SMILES | Apaf-1 inh | CHOP UPR activ | Mdm2-MdmX inh | UBC13 inh | UPR XBP1 act | Mdm2-MdmX conf | FLuc counter
Cc1cc(C)c(NC(=O)CNC(=O)COC(=O)CN2C(=O)NC3(CCCC3)C2=O)c(C)c1 | -5 | 1 | 10 | -3 | 2 | x | x
N#C/C(=C\c1ccc(-c2ccc([N+](=O)[O-])cc2Br)o1)C(=O)N1CCN(c2ccccc2)CC1 | 12 | -1 | 8 | -16 | -4 | x | x
COc1ccccc1-c1csc(NC(=O)c2ccc(N3C(=O)CCC3=O)cc2)n1 | 4 | -1 | -4 | 5 | -3 | x | x
Cc1nc(C(=O)NCc2ccccc2)sc1C1(C)CC(c2cccc([N+](=O)[O-])c2)=NO1 (stereo unspecified) | 4 | 0 | 64* | 8 | -2 | 12 | x
N/C(Cc1ccc([N+](=O)[O-])cc1)=N\OC(=O)c1ccccc1F | -14 | 4 | -41 | 2 | 4 | x | x
Cc1cccc(C)c1NC(=O)Cn1nnc(-c2ccc(N3CCOCC3)cc2)n1 | -8 | -3 | 70* | 4 | 0 | 20 | x
Cc1ccc(NC(=O)C(=O)NCC2OCCc3ccccc32)cc1 (stereo unspecified) | 11 | 3 | 5 | -6 | 2 | x | x
CCN(CC(=O)NCc1cccs1)C(=O)c1ccc(OC)c(OC)c1 | 30 | 2 | 16 | 11 | -1 | x | x
CC1=C(C(=O)Nc2cccc(F)c2)C(c2ccsc2)C2=C(CC(C)(C)CC2=O)N1 (stereo unspecified) | 8 | 0 | 54* | -2 | 4 | 54* | 55*
CCCCn1c(N)c(N(CC)C(=O)c2cc3c(s2)CCCCC3)c(=O)[nH]c1=O | 6 | 0 | 13 | -6 | 0 | x | x
CC(=O)Nc1ccc(S(=O)(=O)Nc2ccccn2)cc1 | 0 | 0 | 21 | -6 | -2 | x | x
CCCC(=O)N/C(N)=N/c1nc(C)c2cc(C)ccc2n1 | -10 | 4 | 31 | 6 | 1 | x | x
C=CCn1c(SCc2c(C)noc2C)nc2sc3c(c2c1=O)CCCC3 | 5 | -1 | 52* | 11 | 0 | 55* | 41*
CCC(=O)NC(c1cccs1)c1ccc2cccnc2c1O (stereo unspecified) | -7 | 23 | 82* | -25 | 5 | 84* | 23
Cc1ccc(NC(=O)Nc2ccon2)cc1 | -24 | 3 | 6 | 6 | 0 | x | x
CC(C)n1cnc2c(NCc3ccc(S(N)(=O)=O)cc3)nc(NCc3ccc(S(N)(=O)=O)cc3)nc21 | 0 | 1 | 15 | 9 | -3 | x | x
COC1CCN(C(=O)C2CCC(=O)N(CCc3cccc(F)c3)C2)CC1 (stereo unspecified) | -12 | 4 | -15 | -11 | -1 | x | x
Cc1cc(C)cc(OC(=O)CS(=O)c2ccc(C(F)(F)F)cc2[N+](=O)[O-])c1 (stereo unspecified) | 10 | 0 | 50* | 0 | -3 | 40* | 55*
CCOC(=O)COc1cc(-n2c(=S)[nH]c3cc(OC)c(OC)cc3c2=O)c(Cl)cc1Cl | -5 | 0 | 15 | 28 | 0 | x | x
Cc1ccc(S(=O)(=O)Nc2ccc(NC(=O)Nc3cccc(C(F)(F)F)c3)cc2)cc1 | 30 | 4 | 85* | -16 | -1 | 46* | 77*
COc1ccc(/C=C/c2nc3ccccc3c(=O)o2)cc1 | 7 | -9 | 88* | 0 | -10 | 84* | 63*
COc1ccc2cc1Oc1ccc(cc1)C[C@H]1c3cc(c(OC)cc3CCN1C)Oc1c(OC)c(OC)cc3c1[C@@H](C2)N(C)CC3 | 16 | 2 | 100* | 27 | 7 | 90* | 60*
CC(=O)NS(=O)(=O)c1ccc(NC(=O)c2cc(-c3cccs3)nc3ccccc23)cc1 | -4 | 0 | 17 | 3 | -4 | x | x
Cc1nc(-c2ccc(Cl)cc2)sc1C1(C)CC(c2ccc(F)cc2)=NO1 (stereo unspecified) | 3 | 2 | 1 | -1 | 0 | x | x
Cc1ccc(CNC(=O)CN(c2ccc(C)cc2)S(=O)(=O)c2c(C)nn(C)c2C)cc1 | 3 | 0 | 53* | -4 | -9 | 51* | 63*
SMILES | Apaf-1 inh | CHOP UPR activ | Mdm2-MdmX inh | UBC13 inh | UPR XBP1 act | Mdm2-MdmX conf | FLuc counter
CN(C)S(=O)(=O)c1ccc(-c2csc(N/N=C/c3ccc(O)cc3)n2)cc1 | 8 | 18 | 100* | -13 | -6 | 83* | 38*
CC(=O)c1cccc(NC(=S)NCc2ccccc2)c1 | 8 | 4 | -20 | 3 | -5 | x | x
Cc1ccc(C(=O)N2N=C(c3ccccc3O)CC2c2ccccc2)cc1 (stereo unspecified) | 20 | 0 | 27 | 13 | 1 | x | x
Cc1nc(N2CCN(C(=O)c3ccco3)CC2)[nH]c(=O)c1C | -16 | 3 | 23 | 0 | -2 | x | x
COc1ccc(NC(=O)c2sc3nc(C)nc(N4CCN(c5ccccn5)CC4)c3c2C)cc1Cl | 11 | 4 | 51* | 38 | -1 | 2 | x
O=C(CNC(=O)c1ccccc1)Oc1cccc(Cl)c1 | -18 | -2 | 16 | 3 | -2 | x | x
Cc1ccc(NC(=O)Cc2cc(C(=O)O)c3ccccc3n2)c(C)c1 | 18 | 16 | 82* | -12 | 10 | 59* | 40*
C1CCCCCC(NCCN2CCNCC2)CCCCC1 | -3 | 1 | 97* | 2 | 6 | 93* | 23
CC1CCC(C(C)C)C(OC(=O)Cn2c(-c3ccccc3)[n+](C)c3ccccc32)C1 (stereo unspecified) | 3 | 17 | 93* | 37 | 19 | 94* | 38*
O=C(Nc1ccc(Cl)cc1)N1CCCN(Cc2ccccc2F)C1 | -6 | 0 | 16 | 5 | -1 | x | x
CCN(CC(=O)NC(C)(C)C)C(=O)c1ccccc1SCC(=O)NC1CCCCCCC1 | 15 | 2 | 23 | -6 | -5 | x | x
CC(=O)Nc1nc(-c2ccc3c(c2)CCN3C(=O)C2CC2)c(C)s1 | 2 | 6 | 95* | 5 | -4 | 93* | 51*
N/C(CCS(=O)(=O)c1ccc(Cl)cc1)=N\OC(=O)c1ccccc1Cl | -6 | 4 | 92* | -1 | -1 | 87* | 50*
Cc1onc(-c2ccccc2Cl)c1C(=O)Nc1ccccc1O | 2 | -1 | 19 | 7 | -3 | x | x
O=C(O)CSCc1nc2scc(-c3ccccc3)c2c(=O)[nH]1 | 15 | 0 | 13 | -4 | -2 | x | x
COc1ccc([C@H]2CC(=O)C=C(c3cc(OC)ccc3OC)C2)cc1 | 11 | 0 | 51* | 7 | 1 | 51* | 54*
O=C(Nc1cccc(S(=O)(=O)NCc2ccco2)c1)c1cc(-c2ccc(F)cc2)nc2ccccc12 | 7 | 9 | 69* | 6 | -1 | 32 | 76*
